Assay results reported in PMC8861878 (The Journal of pharmacy and pharmacology, 2020).

Key:
[1] = Glucuronidation of isobavachin by pooled HLM, enzyme kinetics; type: in vitro ADME, human
[2] = molecular target: T1, UGT1A6 (Homo sapiens, UniProt P19224); test: Glucuronidation of isobavachin by recombinant UGT1A6, enzyme kinetics; type: in vitro ADME; settings: substrate inhibition constant, substrate inhibition model
T1 sequence (P19224 27-532): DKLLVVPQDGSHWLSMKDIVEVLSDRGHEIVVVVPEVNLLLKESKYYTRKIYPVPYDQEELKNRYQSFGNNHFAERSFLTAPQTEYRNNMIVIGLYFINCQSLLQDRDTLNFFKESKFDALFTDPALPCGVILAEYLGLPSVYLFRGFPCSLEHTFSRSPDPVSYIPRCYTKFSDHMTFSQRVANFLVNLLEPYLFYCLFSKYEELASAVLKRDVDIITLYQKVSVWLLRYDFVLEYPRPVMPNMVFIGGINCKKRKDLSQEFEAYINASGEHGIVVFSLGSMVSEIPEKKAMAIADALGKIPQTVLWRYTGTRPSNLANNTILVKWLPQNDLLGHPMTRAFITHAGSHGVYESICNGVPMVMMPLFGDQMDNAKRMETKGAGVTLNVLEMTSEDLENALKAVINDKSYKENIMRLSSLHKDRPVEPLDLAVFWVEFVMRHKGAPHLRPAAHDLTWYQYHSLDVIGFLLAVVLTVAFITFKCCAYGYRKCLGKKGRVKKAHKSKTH

[3] = molecular target: T2, CYP1A2 (Homo sapiens, UniProt P05177); test: Inhibition of CYP1A2; type: in vitro ADME; settings: isobavachin 1, 10, 100 μM; substrate phenacetin (100 μM)
T2 sequence (P05177 1-516): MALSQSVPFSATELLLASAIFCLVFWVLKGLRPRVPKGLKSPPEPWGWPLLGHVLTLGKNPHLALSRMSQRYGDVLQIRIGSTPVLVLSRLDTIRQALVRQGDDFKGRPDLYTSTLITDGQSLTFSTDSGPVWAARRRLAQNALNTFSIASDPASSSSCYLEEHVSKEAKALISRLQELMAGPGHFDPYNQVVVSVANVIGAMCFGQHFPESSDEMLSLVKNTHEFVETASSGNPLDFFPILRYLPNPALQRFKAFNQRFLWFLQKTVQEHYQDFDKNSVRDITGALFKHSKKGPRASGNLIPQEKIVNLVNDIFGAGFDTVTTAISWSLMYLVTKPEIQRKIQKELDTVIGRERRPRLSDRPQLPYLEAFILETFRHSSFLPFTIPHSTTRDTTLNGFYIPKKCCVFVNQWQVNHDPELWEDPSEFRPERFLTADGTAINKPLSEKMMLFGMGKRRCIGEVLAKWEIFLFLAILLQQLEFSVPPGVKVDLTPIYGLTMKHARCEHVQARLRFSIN
How it was run: (§1)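 Recombinant human CYPs (CYP1A2 and 3A4 at 0.05 mg/ml; CYP2C8 and 2E1 at 0.1 mg/ml) with probe substrate in Tris-HCl 50 mM pH 7.4, MgCl2 5 mM and NADPH 1 mM at 37 °C for 60 min. Run without (control) or with test compound at 1, 10 or 100 μM. Acetonitrile stop; metabolite by UHPLC-TQD-MS; activity versus control, triplicate.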

[4] = molecular target: T3, CYP2B6 (Homo sapiens, UniProt P20813); test: Inhibition of CYP2B6; type: in vitro ADME
T3 sequence (P20813 1-491): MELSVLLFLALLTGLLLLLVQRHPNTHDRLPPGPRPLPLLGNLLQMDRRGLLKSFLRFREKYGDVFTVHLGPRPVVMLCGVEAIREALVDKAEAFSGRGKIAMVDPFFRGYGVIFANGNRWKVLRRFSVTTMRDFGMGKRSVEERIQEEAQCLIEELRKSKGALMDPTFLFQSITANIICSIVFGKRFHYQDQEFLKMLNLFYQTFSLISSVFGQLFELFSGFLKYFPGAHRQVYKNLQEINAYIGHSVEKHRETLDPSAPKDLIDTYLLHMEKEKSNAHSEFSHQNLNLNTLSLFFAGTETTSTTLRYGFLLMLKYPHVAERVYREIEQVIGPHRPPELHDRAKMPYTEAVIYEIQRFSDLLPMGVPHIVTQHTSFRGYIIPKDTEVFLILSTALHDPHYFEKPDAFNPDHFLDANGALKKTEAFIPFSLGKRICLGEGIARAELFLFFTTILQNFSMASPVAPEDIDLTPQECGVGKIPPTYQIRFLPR

[5] = molecular target: CYP2C19 (Homo sapiens, UniProt P33261); test: Inhibition of CYP2C19; type: in vitro ADME
Chain of CYP2C19 (P33261 whole entry): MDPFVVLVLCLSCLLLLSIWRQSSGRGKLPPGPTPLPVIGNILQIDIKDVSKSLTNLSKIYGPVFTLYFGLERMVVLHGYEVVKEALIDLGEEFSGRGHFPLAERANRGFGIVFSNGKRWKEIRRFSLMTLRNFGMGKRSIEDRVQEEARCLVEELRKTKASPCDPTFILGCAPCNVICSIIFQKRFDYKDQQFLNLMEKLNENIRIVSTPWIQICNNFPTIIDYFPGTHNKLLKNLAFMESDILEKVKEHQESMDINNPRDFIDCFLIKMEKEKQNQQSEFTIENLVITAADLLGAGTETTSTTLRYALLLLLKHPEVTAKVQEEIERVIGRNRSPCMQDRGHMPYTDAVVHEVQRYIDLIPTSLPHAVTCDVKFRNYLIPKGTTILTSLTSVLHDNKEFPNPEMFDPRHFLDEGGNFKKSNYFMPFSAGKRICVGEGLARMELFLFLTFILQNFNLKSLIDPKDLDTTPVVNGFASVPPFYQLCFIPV

[6] = molecular target: CYP3A4 (Homo sapiens, UniProt P08684); test: Inhibition of CYP3A4; type: in vitro ADME; settings: isobavachin 1, 10, 100 μM; substrate nifedipine (40 μM)
Chain of CYP3A4 (P08684 whole entry): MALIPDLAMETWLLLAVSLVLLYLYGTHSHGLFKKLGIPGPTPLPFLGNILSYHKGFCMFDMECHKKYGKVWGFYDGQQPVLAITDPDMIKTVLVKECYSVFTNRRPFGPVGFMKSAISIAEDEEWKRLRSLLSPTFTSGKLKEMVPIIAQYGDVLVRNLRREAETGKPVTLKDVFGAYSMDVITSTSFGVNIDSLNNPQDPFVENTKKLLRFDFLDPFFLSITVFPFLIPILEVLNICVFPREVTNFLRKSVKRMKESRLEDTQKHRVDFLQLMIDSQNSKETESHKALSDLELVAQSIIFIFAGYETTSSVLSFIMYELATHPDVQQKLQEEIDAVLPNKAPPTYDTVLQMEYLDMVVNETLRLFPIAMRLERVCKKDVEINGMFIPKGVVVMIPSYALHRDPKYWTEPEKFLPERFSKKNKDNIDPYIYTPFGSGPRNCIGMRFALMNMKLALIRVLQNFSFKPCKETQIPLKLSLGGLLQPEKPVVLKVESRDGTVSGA
How it was run: as §1

[7] = molecular target: T4, UGT1A9 (Homo sapiens, UniProt O60656); test: Inhibition of UGT1A9; type: in vitro ADME
T4 sequence (O60656 26-530): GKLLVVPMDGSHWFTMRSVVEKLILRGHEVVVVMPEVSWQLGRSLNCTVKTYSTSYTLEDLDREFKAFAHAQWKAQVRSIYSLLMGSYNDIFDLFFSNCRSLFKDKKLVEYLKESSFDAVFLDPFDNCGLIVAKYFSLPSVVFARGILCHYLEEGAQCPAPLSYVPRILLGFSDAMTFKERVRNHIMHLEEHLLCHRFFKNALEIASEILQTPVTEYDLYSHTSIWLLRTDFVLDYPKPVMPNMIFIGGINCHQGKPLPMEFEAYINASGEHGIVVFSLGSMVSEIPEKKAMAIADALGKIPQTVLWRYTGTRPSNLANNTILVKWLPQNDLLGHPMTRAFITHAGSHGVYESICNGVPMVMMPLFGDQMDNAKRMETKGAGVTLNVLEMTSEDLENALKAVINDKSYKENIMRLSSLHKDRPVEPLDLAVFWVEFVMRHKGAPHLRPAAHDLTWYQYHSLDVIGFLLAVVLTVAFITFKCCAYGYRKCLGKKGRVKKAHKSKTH

[8] = system: expressed CYP enzymes; test: Reaction phenotyping with expressed CYP enzymes; type: in vitro ADME, human; settings: isobavachin at 10 μM (Figure S4A)
[9] = based on the smallest AIC and SC values

CC(C)=CCc1c(O)ccc2c1O[C@H](c1ccc(O)cc1)CC2=O [isobavachin]
CLint (CLmax) ([1]; formation of G1, Hill equation (CLmax)): 148.79 ± 9.36 μl/min per mg
CLint (CLmax) ([1]; formation of G2, substrate inhibition model): 21.82 ± 4.35 μl/min per mg
Ki ([2]; formation of G1): 21970 ± 5840 nM
Ki ([2]; formation of G2): 12710 ± 2600 nM
inhibitory effects [3]: negligible or weak
IC50 [4]: 5000 ± 480 nM
residual activities ([4]; 10 μM isobavachin): 30.86 % of the negative control
Ki ([4]; substrate bupropion, competitive model (not selected)): 350 ± 110 nM
Ki ([4]; substrate bupropion, mixed-type model (not selected)): 1460 ± 620 nM
Ki ([4]; substrate bupropion, non-competitive model (selected, smallest AIC and SC)): 1930 ± 180 nM
Inhibition type [4, 9]: non-competitive inhibition mode
α ([4]; substrate bupropion, mixed-type model): 1.49 ± 0.92
IC50 [5]: 270 ± 70 nM
residual activities ([5]; 10 μM isobavachin): 0 % of the negative control
Ki ([5]; substrate mephenytoin, competitive model (selected, smallest AIC and SC)): 1550 nM
Ki ([5]; substrate mephenytoin, mixed-type model (not selected)): 1550 ± 530 nM
Ki ([5]; substrate mephenytoin, non-competitive model (not selected)): 3340 ± 490 nM
Inhibition type [5, 9]: competitive inhibition
α ([5]; substrate mephenytoin, mixed-type model): >>1
inhibitory effects [6]: negligible or weak
IC50 [7]: 1210 ± 300 nM
residual activities ([7]; 10 μM isobavachin): 16.51 % of the negative control
Ki ([7]; substrate propofol, competitive model (not selected)): 200 ± 30 nM
Ki ([7]; substrate propofol, mixed-type model (not selected)): 430 ± 140 nM
Ki ([7]; substrate propofol, non-competitive model (selected, smallest AIC and SC)): 440 ± 40 nM
Inhibition type [7, 9]: non-competitive inhibition mode
α ([7]; substrate propofol, mixed-type model): 1.05 ± 0.70
CYP isozymes participating in oxidation [8]: CYP1A1, 1A2, 1B1, 2C8, 2C9, 2C19 and 2D6 all participated in the oxidation
